What was measured:
[1] = test system: A/Puerto Rico/8/34 (H1N1) influenza virus; assay: Cell protection assay, influenza virus in MDCK cells; type: cell-based, influenza virus A/PR/8/34 (H1N1)
Coxsackie B3 virus = assay: Cell protection assay, Coxsackie B3 virus in Vero cells; type: cell-based, coxsackievirus B3
In short: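 Confluent Vero monolayers given test compound, infected with Coxsackie B3 (m.o.i. 0.01), held 48 h at 36 °C, 5% CO2. Viability read by MTT (OD 540 nm) against virus-only wells; IC50 is 50% cell protection. […] SI = CC50/IC50.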

Cc1[nH]c(=O)[nH]c(=O)c1Cc1cn([C@@H]2O[C@H](CO)[C@@H](O)[C@H]2O)nn1 [Compound 8m, 6-Methyl-5-{[1-(β-D-ribofuranosyl)-1H-1,2,3-triazol-4-yl]methyl}-2,4(1H,3H)-pyrimidinedione]
antiviral activity against influenza virus A/PR/8/34 (H1N1), in words [1]: antiviral activity was demonstrated

Cc1[nH]c(=O)[nH]c(=O)c1CCCc1cn([C@@H]2O[C@H](CO)[C@@H](O)[C@H]2O)nn1 [Compound 8n, 6-Methyl-5-{[1-(β-D-ribofuranosyl)-1H-1,2,3-triazol-4-yl]propyl}-2,4(1H,3H)-pyrimidine-dione]
antiviral activity against influenza virus A/PR/8/34 (H1N1), in words [1]: antiviral activity was demonstrated

Cc1[nH]c(=O)[nH]c(=O)c1CCCCc1cn([C@@H]2O[C@H](CO)[C@@H](O)[C@H]2O)nn1 [Compound 8o, 6-Methyl-5-{[1-(β-D-ribofuranosyl)-1H-1,2,3-triazol-4-yl]butyl}-2,4(1H,3H)-pyrimidinedione]
antiviral activity against influenza virus A/PR/8/34 (H1N1), in words [1]: completely inactive

NC(=O)c1ncn([C@@H]2O[C@H](CO)[C@@H](O)[C@H]2O)n1 [Ribavirin, 1-β-D-ribofuranosyl-1,2,4-triazole-3-carboxamide]
antiviral activity against Coxsackie B3 virus, in words (Coxsackie B3 virus): inactive

O=c1[nH]c(=O)n(CCCc2cn([C@@H]3O[C@H](CO)[C@@H](O)[C@H]3O)nn2)c2ccccc12 [Compound 4h, N1-{[1-(β-D-ribofuranosyl)-1H-1,2,3-triazol-4-yl]propyl}-2,4(1H,3H)-quinazolinedione]
antiviral activity against influenza virus A/PR/8/34 (H1N1), in words [1]: antiviral activity was demonstrated
